Assay results reported in ChEMBL document CHEMBL4477266, “Discovery of N-(benzyloxy)-1,3-diphenyl-1H-pyrazole-4-carboxamide derivatives as potential antiproliferative agents by inhibiting MEK” (Bioorg Med Chem, 2016).

Key:
[1] = system: A549; assay: Antiproliferative activity against human A549 cells after 48 hrs in presence of 10% FBS by MTT method; type: functional; conditions: A549, 48 h
Procedure, shortened: (§1)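 Cells were grown to log phase in DMEM with 10% fetal bovine serum at 37 °C under humidified 5% CO₂. They were seeded at 10⁵ cells/well and left 24 h to reattach. Compounds were added at increasing concentrations with 10% FBS for 48 h. Values are the mean of three independent experiments, each run in triplicate.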

[2] = system: HeLa; assay: Antiproliferative activity against human HeLa cells after 48 hrs in presence of 10% FBS by MTT method; type: functional; procedure, shortened: as §1
[3] = Antiproliferative activity against human 293T cells after 48 hrs in presence of 10% FBS by MTT method; type: cell-based; conditions: 293T (HEK-293T) cells; procedure, shortened: as §1
[4] = system: MCF7; assay: Antiproliferative activity against human MCF7 cells after 48 hrs in presence of 10% FBS by MTT method; type: functional; conditions: MCF7, 48 h; procedure, shortened: as §1
[5] = target: Receptor tyrosine-protein kinase erbB-2 (Homo sapiens, UniProt P04626); assay: Inhibition of HER2 (unknown origin)
[6] = target: T1, Dual specificity mitogen-activated protein kinase kinase 1 (Homo sapiens, UniProt Q02750); assay: Inhibition of MEK1 in […] human A549 cells assessed as reduction in ERK1/2 phosphorylation by ELISA; type: cell-based
Target sequence in this assay (Q02750 whole entry, looked up, change not shown): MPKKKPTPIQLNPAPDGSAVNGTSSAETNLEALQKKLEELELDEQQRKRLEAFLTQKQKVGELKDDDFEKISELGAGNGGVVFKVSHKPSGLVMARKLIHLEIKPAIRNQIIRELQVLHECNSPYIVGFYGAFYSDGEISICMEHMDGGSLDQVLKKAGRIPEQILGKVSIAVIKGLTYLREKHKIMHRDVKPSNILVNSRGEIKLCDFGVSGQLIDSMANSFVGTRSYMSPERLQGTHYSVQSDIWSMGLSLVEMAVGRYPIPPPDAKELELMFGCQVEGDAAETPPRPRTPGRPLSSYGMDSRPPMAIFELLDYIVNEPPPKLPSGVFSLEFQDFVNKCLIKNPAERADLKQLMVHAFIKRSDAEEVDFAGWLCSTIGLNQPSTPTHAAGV

[7] = target: T1, Dual specificity mitogen-activated protein kinase kinase 1; assay: Inhibition of recombinant full length human N-terminal GST-tagged C-terminal His6-tagged MEK1 expressed in Escherichia coli using myelin basic protein as substrate in presence of activated BRAF and ERK2 by ELISA
Target sequence in this assay (Q02750 whole entry): as the sequence (Q02750 whole entry, looked up, change not shown) above

[8] = target: T2, Aurora kinase A (Homo sapiens, UniProt O14965); assay: Inhibition of Aurora A (unknown origin)
T2 sequence (O14965 whole entry): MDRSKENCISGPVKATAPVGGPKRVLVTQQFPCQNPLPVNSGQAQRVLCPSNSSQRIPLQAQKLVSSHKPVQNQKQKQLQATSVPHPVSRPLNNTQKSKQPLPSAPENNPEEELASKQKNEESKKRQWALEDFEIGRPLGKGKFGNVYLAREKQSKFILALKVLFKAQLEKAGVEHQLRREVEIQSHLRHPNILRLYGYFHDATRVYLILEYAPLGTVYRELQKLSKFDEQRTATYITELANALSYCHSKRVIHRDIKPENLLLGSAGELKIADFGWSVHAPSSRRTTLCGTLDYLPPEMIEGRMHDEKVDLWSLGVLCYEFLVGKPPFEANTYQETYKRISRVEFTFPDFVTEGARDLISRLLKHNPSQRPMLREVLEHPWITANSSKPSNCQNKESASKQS

[9] = target: Focal adhesion kinase 1 (Homo sapiens, UniProt Q05397); assay: Inhibition of FAK in human MCF7 cells; type: cell-based
[10] = target: Epidermal growth factor receptor (Homo sapiens, UniProt P00533); assay: Inhibition of EGFR (unknown origin)
[11] = target: Vascular endothelial growth factor receptor 2 (Homo sapiens, UniProt P35968); assay: Inhibition of VEGFR2 (unknown origin)
Vascular endothelial growth factor receptor 2, sequence (P35968 whole entry): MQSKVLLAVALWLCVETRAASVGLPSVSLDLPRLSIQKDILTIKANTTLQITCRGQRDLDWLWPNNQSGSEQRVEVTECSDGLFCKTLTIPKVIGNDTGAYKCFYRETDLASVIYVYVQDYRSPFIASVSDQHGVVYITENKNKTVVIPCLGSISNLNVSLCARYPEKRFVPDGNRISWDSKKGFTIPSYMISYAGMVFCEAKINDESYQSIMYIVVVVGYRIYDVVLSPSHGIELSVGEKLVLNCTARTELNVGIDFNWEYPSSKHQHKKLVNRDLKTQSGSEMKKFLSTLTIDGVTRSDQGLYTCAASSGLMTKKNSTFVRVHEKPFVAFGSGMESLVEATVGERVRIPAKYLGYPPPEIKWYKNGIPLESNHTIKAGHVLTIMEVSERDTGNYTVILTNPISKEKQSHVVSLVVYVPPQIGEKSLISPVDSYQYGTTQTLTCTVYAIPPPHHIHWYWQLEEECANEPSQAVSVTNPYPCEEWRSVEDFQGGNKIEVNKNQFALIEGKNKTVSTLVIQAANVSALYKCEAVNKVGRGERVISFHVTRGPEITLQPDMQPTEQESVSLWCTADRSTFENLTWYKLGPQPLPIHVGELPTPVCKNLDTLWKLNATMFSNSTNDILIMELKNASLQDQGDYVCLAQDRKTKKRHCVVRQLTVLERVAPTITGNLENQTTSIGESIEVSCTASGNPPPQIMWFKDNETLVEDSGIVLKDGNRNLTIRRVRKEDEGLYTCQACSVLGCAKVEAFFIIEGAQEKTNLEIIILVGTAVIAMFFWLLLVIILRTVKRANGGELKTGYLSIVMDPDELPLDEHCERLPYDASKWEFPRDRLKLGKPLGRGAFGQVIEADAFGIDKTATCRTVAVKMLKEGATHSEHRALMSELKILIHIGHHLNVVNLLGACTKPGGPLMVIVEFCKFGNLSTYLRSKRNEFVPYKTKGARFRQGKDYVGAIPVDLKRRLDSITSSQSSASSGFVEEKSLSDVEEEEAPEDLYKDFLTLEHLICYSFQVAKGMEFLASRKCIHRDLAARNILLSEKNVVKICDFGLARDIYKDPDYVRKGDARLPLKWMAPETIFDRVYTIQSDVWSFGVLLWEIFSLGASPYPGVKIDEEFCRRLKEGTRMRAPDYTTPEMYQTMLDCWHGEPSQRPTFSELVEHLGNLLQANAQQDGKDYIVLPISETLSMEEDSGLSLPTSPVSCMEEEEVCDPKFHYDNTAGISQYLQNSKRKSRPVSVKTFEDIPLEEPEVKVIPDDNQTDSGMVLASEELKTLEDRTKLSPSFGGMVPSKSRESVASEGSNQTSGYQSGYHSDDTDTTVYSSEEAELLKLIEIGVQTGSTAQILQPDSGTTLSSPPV

Receptor tyrosine-protein kinase erbB-2, sequence (P04626 whole entry): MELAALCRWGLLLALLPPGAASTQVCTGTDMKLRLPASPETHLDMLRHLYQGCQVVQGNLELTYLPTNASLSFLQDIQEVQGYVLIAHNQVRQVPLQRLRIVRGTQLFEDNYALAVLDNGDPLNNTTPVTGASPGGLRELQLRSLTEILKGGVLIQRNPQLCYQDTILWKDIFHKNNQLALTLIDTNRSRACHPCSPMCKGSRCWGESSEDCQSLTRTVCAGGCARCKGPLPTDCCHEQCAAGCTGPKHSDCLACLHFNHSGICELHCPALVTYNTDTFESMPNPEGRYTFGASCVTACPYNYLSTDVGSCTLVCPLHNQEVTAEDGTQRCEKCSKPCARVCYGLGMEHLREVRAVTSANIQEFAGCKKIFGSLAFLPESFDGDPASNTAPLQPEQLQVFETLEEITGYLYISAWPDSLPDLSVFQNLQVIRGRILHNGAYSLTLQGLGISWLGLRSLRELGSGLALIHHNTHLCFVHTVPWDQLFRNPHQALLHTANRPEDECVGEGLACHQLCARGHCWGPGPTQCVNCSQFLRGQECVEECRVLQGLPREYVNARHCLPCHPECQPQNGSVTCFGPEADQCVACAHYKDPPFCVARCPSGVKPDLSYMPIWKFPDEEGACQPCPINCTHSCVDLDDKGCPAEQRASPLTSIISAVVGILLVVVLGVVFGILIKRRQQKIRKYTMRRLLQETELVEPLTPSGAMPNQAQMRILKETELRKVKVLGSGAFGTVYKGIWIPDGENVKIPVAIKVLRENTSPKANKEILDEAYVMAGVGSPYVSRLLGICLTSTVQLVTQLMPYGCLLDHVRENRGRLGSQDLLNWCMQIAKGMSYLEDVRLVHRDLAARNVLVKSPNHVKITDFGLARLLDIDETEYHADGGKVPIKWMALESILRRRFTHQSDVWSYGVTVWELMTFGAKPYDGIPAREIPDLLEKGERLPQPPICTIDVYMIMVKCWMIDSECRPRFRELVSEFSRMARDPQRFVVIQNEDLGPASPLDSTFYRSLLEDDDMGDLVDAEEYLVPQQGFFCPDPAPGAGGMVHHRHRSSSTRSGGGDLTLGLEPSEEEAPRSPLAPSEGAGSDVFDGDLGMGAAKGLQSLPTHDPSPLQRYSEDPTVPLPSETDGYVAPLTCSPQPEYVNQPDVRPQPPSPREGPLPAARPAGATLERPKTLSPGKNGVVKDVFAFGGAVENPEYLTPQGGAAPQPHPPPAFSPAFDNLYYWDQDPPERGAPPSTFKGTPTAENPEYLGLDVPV
Focal adhesion kinase 1, sequence (Q05397 whole entry): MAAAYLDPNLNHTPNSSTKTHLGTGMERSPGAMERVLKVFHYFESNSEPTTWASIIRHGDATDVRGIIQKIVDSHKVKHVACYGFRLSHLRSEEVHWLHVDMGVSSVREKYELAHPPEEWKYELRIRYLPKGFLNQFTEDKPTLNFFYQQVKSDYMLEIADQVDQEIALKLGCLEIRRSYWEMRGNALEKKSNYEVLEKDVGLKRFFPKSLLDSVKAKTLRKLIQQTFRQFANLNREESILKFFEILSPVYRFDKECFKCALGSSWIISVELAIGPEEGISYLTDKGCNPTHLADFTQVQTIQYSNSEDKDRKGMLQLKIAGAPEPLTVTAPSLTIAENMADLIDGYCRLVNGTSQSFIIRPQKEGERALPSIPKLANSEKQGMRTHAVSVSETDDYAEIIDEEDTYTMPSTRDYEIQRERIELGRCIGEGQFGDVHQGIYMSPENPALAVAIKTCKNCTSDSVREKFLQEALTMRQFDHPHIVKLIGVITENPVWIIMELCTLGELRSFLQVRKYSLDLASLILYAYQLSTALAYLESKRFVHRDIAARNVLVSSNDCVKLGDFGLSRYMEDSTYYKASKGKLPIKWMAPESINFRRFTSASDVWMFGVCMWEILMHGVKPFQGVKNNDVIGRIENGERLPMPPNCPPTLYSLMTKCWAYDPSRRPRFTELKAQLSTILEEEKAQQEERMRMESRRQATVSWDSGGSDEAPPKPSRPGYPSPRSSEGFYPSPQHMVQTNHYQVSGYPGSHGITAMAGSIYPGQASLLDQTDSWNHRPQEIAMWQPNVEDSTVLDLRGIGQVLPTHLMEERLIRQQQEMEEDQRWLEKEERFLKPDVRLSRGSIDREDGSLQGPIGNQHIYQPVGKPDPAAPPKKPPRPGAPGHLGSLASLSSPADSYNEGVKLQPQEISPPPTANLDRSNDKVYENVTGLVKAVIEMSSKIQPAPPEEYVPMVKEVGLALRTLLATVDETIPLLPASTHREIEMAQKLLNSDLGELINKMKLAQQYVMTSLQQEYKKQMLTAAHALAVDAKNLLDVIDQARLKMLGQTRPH

Row | SMILES | GI50 [1] [µM] | GI50 [2] [µM] | CC50 at 48 h [3] [µM] | GI50 [4] [µM] | IC50 [5] [µM] | IC50 [6] [µM] | IC50 [7] [µM] | IC50 [8] [µM] | IC50 [9] [µM] | IC50 [10] [µM] | IC50 [11] [µM]
1 | Cc1ccc(-n2cc(C(=O)NOCc3ccccc3Cl)c(-c3ccccc3)n2)cc1 | 0.38 | 4.68 | 38.7 | 2.64 |  |  |  |  |  |  | 
2 | O=C(NOCc1ccccc1Cl)c1cn(-c2ccc(Cl)cc2)nc1-c1ccccc1 | 15.5 | 8.85 | 129 | 16.1 |  |  |  |  |  |  | 
3 | Cc1ccc(-n2cc(C(=O)NOCc3ccccc3)c(-c3ccccc3)n2)cc1 | 1.14 | 6.69 | 40.8 | 1.87 |  |  |  |  |  |  | 
4 | COc1cc2ncnc(Nc3ccc(F)c(Cl)c3)c2cc1OCCCN1CCOCC1 [GEFITINIB] | 2.86 |  |  |  |  |  |  |  |  |  | 
5 | O=C(NOCc1ccccc1F)c1cn(-c2ccc(F)cc2)nc1-c1ccccc1 | 17.5 | 10.3 | 147 | 12 |  |  |  |  |  |  | 
6 | O=C(NOCc1ccccc1)c1cn(-c2ccc(F)cc2)nc1-c1ccccc1 | 10.4 | 6.11 | 217 | 15.3 |  |  |  |  |  |  | 
7 | Cc1ccc(-n2cc(C(=O)NOCc3ccccc3F)c(-c3ccccc3)n2)cc1 | 0.26 | 1.18 | 20.6 | 2.11 | > 25 | 0.61 | 0.091 | 8.3 | 15.6 | > 25 | > 25
8 | O=C(NOCc1ccccc1)c1cn(-c2ccc(Cl)cc2)nc1-c1ccccc1 | 13 | 8.35 | 51.9 | 10.8 |  |  |  |  |  |  | 
9 | O=C(NOCc1ccccc1F)c1cn(-c2ccc(Cl)cc2)nc1-c1ccccc1 | 12.1 | 4.17 | 126 | 15.1 |  |  |  |  |  |  | 
10 | COc1ccc(-n2cc(C(=O)NOCc3ccccc3F)c(-c3ccccc3)n2)cc1 | 2.16 | 2.9 | 24.6 | 6 |  |  |  |  |  |  | 
11 | O=C(NOCc1ccc(Cl)cc1Cl)c1cn(-c2ccc(Cl)cc2)nc1-c1ccccc1 | 13.1 | 5.16 | 46.3 | 16.2 |  |  |  |  |  |  | 
12 | O=C(NOCc1ccc(Cl)cc1Cl)c1cn(-c2ccc(F)cc2)nc1-c1ccccc1 | 14 | 7.35 | 45 | 25.3 |  |  |  |  |  |  | 
13 | COc1ccc(-n2cc(C(=O)NOCc3ccc(Cl)cc3Cl)c(-c3ccccc3)n2)cc1 | 3.83 | 5.75 | 545 | 2.57 |  |  |  |  |  |  | 
14 | O=C(NOCc1ccccc1F)c1cn(-c2ccccc2)nc1-c1ccccc1 | 5.94 | 11.8 | 75.7 | 16.1 |  |  |  |  |  |  | 
15 | O=C(NOCc1ccc(Cl)cc1Cl)c1cn(-c2ccccc2)nc1-c1ccccc1 | 7.35 | 5.1 | 40.2 | 9.66 |  |  |  |  |  |  | 
16 | Cc1ccc(-n2cc(C(=O)NOCc3ccc(Cl)cc3Cl)c(-c3ccccc3)n2)cc1 | 1.08 | 2.04 | 39.6 | 2.31 |  |  |  |  |  |  | 
17 | O=C(NOCc1ccccc1)c1cn(-c2ccccc2)nc1-c1ccccc1 | 5 | 8.83 | 122 | 13.4 |  |  |  |  |  |  | 
18 | O=C(NOCc1ccccc1Cl)c1cn(-c2ccccc2)nc1-c1ccccc1 | 10.3 | 17.8 | 82 | 7.41 |  |  |  |  |  |  | 
19 | COc1ccc(-n2cc(C(=O)NOCc3ccccc3)c(-c3ccccc3)n2)cc1 | 1.94 | 2.64 | 201 | 2.77 |  |  |  |  |  |  | 
20 | COc1ccc(-n2cc(C(=O)NOCc3ccccc3Cl)c(-c3ccccc3)n2)cc1 | 2.45 | 3.48 | 586 | 3.73 |  |  |  |  |  |  | 
21 | O=C(NOCc1ccccc1Cl)c1cn(-c2ccc(F)cc2)nc1-c1ccccc1 | 8.33 | 36.4 | 44.7 | 11.4 |  |  |  |  |  |  | 
